The source made the active and inactive calls. No cut-off for these calls is given here.
Key:
SK-OV-3 = assay: Cytotoxicity against human SKOV3 cells after 72 hrs by spectrophotometry; format: functional, cell-based; details: SK-OV-3, 72 h
Procedure, shortened: (§1)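 Cells grown as monolayers in DMEM with 10% FBS, penicillin and streptomycin at 37 °C, 5% CO₂. Seeded at 5 × 10³ cells/well and exposed for 72 h. Medium changed, then another day of incubation. XTT (1 mg/mL) plus PMS added in serum-free medium for 4 h at 37 °C, read at 492 nm. Percent of control growth = treated/control absorbance × 100 (n = 3). GI50 taken from the linear portion of the curve.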

HepG2 [1] = assay: Cytotoxicity against human HepG2 cells after 72 hrs by spectrophotometry; format: functional, cell-based; details: HepG2, 72 h; procedure, shortened: as §1
HepG2 [2] = assay: Cell cycle arrest in human HepG2 cells assessed as accumulation at G2/M phase at 62.5 nM after 24 hrs by flow cytometry; format: functional, cell-based
Procedure, shortened: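 After treatment, cells were harvested, washed in PBS and resuspended in 1 mL 0.1% sodium citrate containing 0.05 mg propidium iodide and 50 µg RNase for 30 min at room temperature in the dark. DNA content was measured by flow cytometry, with at least three experiments run.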

H22 [3] = assay: Antitumor activity against mouse H22 cells transfected in nude mouse assessed as tumor growth inhibition at 200 mg/kg, qd after 7 days relative to control; format: functional; details: H22, 168 h, read-out: TGI
Procedure, shortened: (§2)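 Female SPF/ICR athymic nude mice, 4–5 weeks old (24 ± 2 g), received H22 cells (1 × 10⁶ per animal) s.c. into the armpit. Dosing started once tumors were detectable by fluorescent macro-imaging and was given once daily for 7 days. Animals were then killed and solid tumors excised and weighed. Inhibition = (mean vehicle tumor weight − mean treated)/mean vehicle × 100%. n = 6 per group at start.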

H22 [4] = assay: Antitumor activity against mouse H22 cells transfected in nude mouse assessed as tumor growth inhibition at 50 mg/kg, qd after 7 days relative to control; format: functional; details: H22, 168 h, read-out: TGI; procedure, shortened: as §2
H22 [5] = assay: Antitumor activity against mouse H22 cells transfected in nude mouse assessed as tumor growth inhibition at 10 mg/kg, qd after 7 days relative to control; format: functional; details: H22, 168 h, read-out: TGI; procedure, shortened: as §2

Structure (SMILES) | IC50 (SK-OV-3) [nM] | IC50 (HepG2 [1]) [nM] | Activity (HepG2 [2]) | inhibition in vivo at 200 mg/kg (H22 [3]) [%] | inhibition in vivo at 50 mg/kg (H22 [4]) [%] | inhibition in vivo at 10 mg/kg (H22 [5]) [%]
COc1ccc(-c2cccc(=O)n2-c2cc(OC)c(OC)c(OC)c2)cc1C | 583 | 129 | – | – | – | –
COc1cc(-n2c(-c3ccc([N+](=O)[O-])cc3)cccc2=O)cc(OC)c1OC | 201 | < 10 | inactive | 61 | 31 | –
COc1cc(-c2cccc(=O)n2-c2ccc([N+](=O)[O-])cc2)cc(OC)c1OC | 311 | 941 | – | – | – | –
COc1ccc(-n2c(-c3cc(OC)c(OC)c(OC)c3)cccc2=O)cc1OC | 14300 | 4870 | – | – | – | –
COc1ccc(-n2c(-c3cc(OC)c(OC)c(OC)c3)cccc2=O)cc1O | 1220 | 1220 | – | – | – | –
COc1cc(-n2c(-c3ccc(OC(F)(F)F)cc3)cccc2=O)cc(OC)c1OC | 461 | 1960 | – | – | – | –
COc1cc(-c2cccc(=O)n2-c2ccc3c(c2)OCO3)cc(OC)c1OC | 14000 | 5410 | – | – | – | –
COc1cc(-n2c(-c3ccc4c(c3)OCO4)cccc2=O)cc(OC)c1OC | 64 | < 10 | inactive | 27 | 17 | –
COc1cc(-n2c(-c3cccc(O)c3)cccc2=O)cc(OC)c1OC | 1460 | 34 | – | – | – | –
COc1ccc(-c2cccc(=O)n2-c2cc(OC)c(OC)c(OC)c2)cc1O | < 10 | < 10 | inactive | 40 | 27 | –
COc1ccc(-n2c(-c3cc(OC)c(OC)c(OC)c3)cccc2=O)cc1 | 1540 | 5740 | – | – | – | –
COc1cc(-n2c(-c3cccc4cc[nH]c34)cccc2=O)cc(OC)c1OC | 138 | 2400 | – | – | – | –
CC(=O)O[C@H]1C(=O)[C@@]2(C)[C@H]([C@H](OC(=O)c3ccccc3)[C@]3(O)C[C@H](OC(=O)[C@H](O)[C@@H](NC(=O)c4ccccc4)c4ccccc4)C(C)=C1C3(C)C)[C@]1(OC(C)=O)CO[C@@H]1C[C@@H]2O [PACLITAXEL] | 12 | 6 | – | – | – | 47
COc1ccc(-c2cccc(=O)n2-c2cc(OC)c(OC)c(OC)c2)cc1OCc1ccccc1 | 2310 | 269 | – | – | – | –
COc1ccc(-c2cccc(=O)n2-c2cc(OC)c(OC)c(OC)c2)cc1 | < 10 | < 10 | inactive | 54 | 41 | –
COc1ccc(-c2cccc(=O)n2-c2cc(OC)c(OC)c(OC)c2)cc1OC | 545 | 513 | – | – | – | –
COc1cc(-n2c(-c3cccc(F)c3)cccc2=O)cc(OC)c1OC | 472 | 159 | – | – | – | –
COc1cc(-c2cccc(=O)n2-c2ccc(C(F)(F)F)cc2)cc(OC)c1OC | 1920 | 10200 | – | – | – | –
COc1cc(-n2c(-c3ccncc3)cccc2=O)cc(OC)c1OC | 1780 | 1780 | – | – | – | –
COc1cc(-c2cccc(=O)n2-c2cccc(F)c2)cc(OC)c1OC | 340 | 73 | – | – | – | –
COc1cc(-c2cccc(=O)n2-c2ccc(F)cc2)cc(OC)c1OC | 9740 | > 100000 | – | – | – | –
COc1ccc(-n2c(-c3cc(OC)c(OC)c(OC)c3)cccc2=O)cc1OCc1ccccc1 | 25500 | 3040 | – | – | – | –
COc1cc(-c2cccc(=O)n2-c2cc(OC)c(OC)c(OC)c2)cc(OC)c1OC | 844 | 5460 | – | – | – | –
COc1cc(-c2cccc(=O)n2-c2ccncc2)cc(OC)c1OC | 3020 | 2520 | – | – | – | –

Reference: ChEMBL document CHEMBL2429774, “Synthesis and biological evaluation of novel 1,6-diaryl pyridin-2(1H)-one analogs” (Eur J Med Chem, 2013)
